Assay outcomes from PubChem BioAssay.
Most compounds without a hit are left out; they make up all but 3.8% or so of the library.
Granule exo inh = LAMP-1 surface exposure blockers, TALL-104 cells – cell-based, flow cytometry, MLPCN library, primary screen | TALL-104 LAMP-1 surface exposure; cells stimulated with thapsigargin and PMA | inhibition, % at 10 µM | hit rate 0.66% among 360,000 | AID 651702, 2012;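 active means inhibition above about 55%, limit read from the data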
T cell modulator = modulators of CD8 T cell-vesicle binding, primary screen, mouse 2C CD8+ T cells, flow cytometry | AID 2052, 2009 | hit rate 0.068% among 330,000 | response (vesicle binding), % at 7 µM | 2C CD8+ T cell-vesicle binding; active compounds read low;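 active means response, share of CD8 T cells binding vesicles, and their 90th percentile fluorescence all below set limits, cut at about 80% in these data, passing the limit was not always enough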;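 further: values below 100% mean blocked vesicle binding to the CD8+ T cells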
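Test system: purified 2C TCR transgenic mouse naive CD8+ T cells. Probe or stimulus: QL9-peptide-loaded Drosophila micro-vesicles bearing Ld, ICAM-1 and B7-1. Incubation: binding step 1.5 h, 37 °C, antibody labelling 20 min, ice. Measured by: flow cytometry of vesicle-bound cells.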
MPTP inh = mitochondrial permeability transition pore inhibitors, primary screen, biochemical, isolated mouse mitochondria, absorbance. Ca2+ swelling absorbance, 30 min. inhibition, % at 10 µM. hit rate 1.4% among 360,000;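 active means inhibition of 50% or more, scaled per plate between neutral and stimulator controls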;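 further: 0% = DMSO wells given calcium and 100% = 1 mM EGTA wells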
V-ATPase pHluor = regulators of yeast V-ATPase proton pumping, primary screen, pHLuorin cytosolic pH fluorescence; S. cerevisiae; hit rate 0.37% among 350,000; response, % at 10 µM; in the data active means response mostly above about 7.3%, no sharp cut-off; inactive means mostly below about 5.4%; further: actives read high
rCAG RNA binder = binders of r(CAG) RNA repeats, primary screen, biochemical, fluorescence | r(CAG) RNA repeat, TO-PRO-1 dye displacement fluorescence | inhibition, % at 3 µM | hit rate 1.3% among 370,000 | AID 651821, 2012;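 active means inhibition above the plate cutoff, the mean of all test compounds on that plate plus 3 SD, cut at about 35% in these data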;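 further: 0% = DMSO alone and 100% = 100 µM mitoxantrone as full dye displacement; higher means more dye released from RNA so lower well fluorescence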
B2AR ag = beta2AR agonists driving receptor internalization, primary screen, cell-based, FAP fluorogen, flow cytometry; Beta-2 adrenergic receptor (Homo sapiens), P07550; Am2.2-beta2AR cells; response, % (test concentration not listed); hit rate 0.43% among 340,000;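 active means response above a set limit, near 3 SD of response in nonfluorescent compounds, cut at about 42% in these data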
Target sequence (P07550 whole entry, looked up): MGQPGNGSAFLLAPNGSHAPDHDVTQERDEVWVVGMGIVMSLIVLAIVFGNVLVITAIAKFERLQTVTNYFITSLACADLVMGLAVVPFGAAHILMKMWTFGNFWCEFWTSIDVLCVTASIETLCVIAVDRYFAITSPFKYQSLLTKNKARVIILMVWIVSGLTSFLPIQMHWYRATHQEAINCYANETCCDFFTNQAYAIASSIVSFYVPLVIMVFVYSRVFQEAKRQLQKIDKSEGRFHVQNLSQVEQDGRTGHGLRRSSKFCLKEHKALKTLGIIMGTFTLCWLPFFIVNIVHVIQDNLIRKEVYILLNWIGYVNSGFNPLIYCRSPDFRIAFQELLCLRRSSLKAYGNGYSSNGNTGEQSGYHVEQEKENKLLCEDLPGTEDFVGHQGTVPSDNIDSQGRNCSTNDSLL
The depositor's hits bear a star; i = inactive; . = not tested or not shown; ! = a repeat was not active.

SMILES	Granule exo inh	T cell modulator	MPTP inh	V-ATPase pHluor	rCAG RNA binder	B2AR ag
O=C(NCc1ccco1)Nc1ccc([N+](=O)[O-])cc1	1	253	9	1	-1	0
Cc1ccc(Cn2nnc3c2-c2ccccc2S(=O)(=O)N(C)C3)cc1	.	.	.	.	2	.
O=C(NC1CCCCN(Cc2cccc(F)c2)C1=O)c1cccc(C(F)(F)F)c1 (stereo not drawn)	.	.	.	.	-1	.
N#C/C(=C\c1cccc(NC(=O)c2ccccc2Cl)c1)C(=O)NCCc1ccccc1	3	264	3	1	11	43*
COc1ccccc1OCCNc1nc2c(c(=O)n(C)c(=O)n2C)n1C	-1	220	0	3	-6	-6
Cc1onc(-c2ccccc2Cl)c1-c1nc(-c2ccncc2)no1	-6	216	-15	21*	-1	-1
CCOC(=O)c1c(C)[nH]c(C(=O)COC(=O)CCSc2ccccc2)c1C	-2	256	1	1	4	0
O=C(Nc1ccc(N2CCCC2)c(Cl)c1)c1cccc(-c2cc3ccccc3oc2=O)c1	-6	188	2	-8	13	61*
CN(C)c1nc(SCC(=O)Nc2ccccc2)nc(N2CCOCC2)n1	1	336	-2	3	-3	-6
Cc1ccc(Cn2cc(CN3[C@@H](Cc4ccccc4)COc4cc(Br)ccc4S3(=O)=O)nn2)cc1	.	.	.	.	1	.
COc1ccc(C(=O)Nc2nnc(S(=O)(=O)N(C)Cc3ccc(F)cc3)s2)cc1OC	2	278	0	3	26	0
O=S(=O)(Nc1nc2ccccc2nc1Cl)c1ccc2ccccc2c1	-2	455	2	-2	49*	5
CCCCN1C(=O)C(=O)N(c2ccccc2)C1=S	6	934	0	8.8*	0	6
CCn1c(=O)n(CC(=O)N2CCOCC2)c(=O)c2ccccc21	.	.	.	.	0	.
O=C(CCl)N(c1ccc(Cl)cc1)c1c[nH]c2ccccc12	18	426	14	-2	-1	69*
CC1=C(C(=O)OCCOC(C)C)C(c2cc3c(cc2Br)OCO3)C2=C(CCCC2=O)N1 (stereo not drawn)	100*	539	0	3	-6	-18
C=CCn1c(=O)c2ccccc2n2c(SCC(=O)/C(C#N)=C(\C)N)nnc12	1	337	-1	1	2	65*!
Cc1nn(-c2ccc(Cl)cc2)c(Cl)c1/C=N/NC(=O)c1ccc(NS(=O)(=O)c2cccs2)cc1	0	101	3	1	62*	13
O=C(O)CCCN1C(=O)/C(=C\c2ccccc2OCc2ccccc2)SC1=S	2	363	3	-1	52*	1
Cc1ccc(S(=O)(=O)N2CCCC2C(=O)NCCc2ccccc2)cc1 (stereo not drawn)	0	354	-1	-1	-3	-3
CCOc1ccc(/C=C/[N+](=O)[O-])c2ccccc12	102*	530	4	5	.	78*
COC(=O)C1CCN(Cc2c(C(=O)N3C[C@@H](C)O[C@@H](C)C3)nc3ccc(Cl)cn23)CC1	-1	299	0	0	-6	-4
CCOC(=O)c1c(C)oc2c(F)c(F)c(F)c(F)c2c1=O	46	172	0	2	12	43*
O=[N+]([O-])c1ccc(N=Nc2ncc[nH]2)cc1	79*	617	1	-4	-1	-289
CCc1nnc(NS(=O)(=O)c2ccc(NC(=O)c3ccccc3)cc2)s1	-4	342	-2	-2	9	3
SMILES	Granule exo inh	T cell modulator	MPTP inh	V-ATPase pHluor	rCAG RNA binder	B2AR ag
Cc1[nH]c2ccccc2c1CC(=O)Nc1ccc(Nc2cccnc2)c(-c2ccc(Cl)c(Cl)c2)c1	.	.	.	.	14	.
COc1ccccc1OCC(=O)Nc1ccc(S(=O)(=O)Nc2onc(C)c2C)cc1	1	96	0	-1	13	-1
CN1[C@@H](Cc2ccccc2)COc2cccc(N3CCSCC3)c2S1(=O)=O	.	.	.	.	5	.
COc1cc(/C=C2\SC(=S)N(CCC(=O)Nc3cccc(O)c3)C2=O)cc(OC)c1OC	85*	187	0	-1	16	31
CC(C)CCSc1nc2[nH]ncc2c(=O)[nH]1	1	i	0	48*	2	11
O=C(CSc1nc2ccccc2o1)Nc1ccc(N2CCOCC2)cc1	-1	276	30	1	-5	-15
COc1ccc(/C=C/C=C2\NC(=S)NC2=O)cc1	58*	343	-2	-2	10	-6
CCCN(CC1CC1)C(=O)CN1C(=O)C2CCCCN2C(=O)c2ccccc21 (stereo not drawn)	.	.	.	.	0	.
Cc1cc2cc(C=O)c(Cl)nc2cc1C	21	516	5	0	5	48*
O=C(CCc1nc(-c2ccccc2F)no1)NCCc1ccc(F)cc1	.	.	.	.	-1	.
Cc1nc2cc(NC(=O)Nc3nccs3)ccc2n1C	-6	551	0	-2	5	2
N#CC(C#N)=Cc1cn(-c2ncc(C(F)(F)F)cc2Cl)c2ccccc12	2	371	0	-1	-5	66*
COC(=O)[C@]12C[C@H](CC(=O)NCc3ccccc3)C(=O)N(Cc3cccc4ccccc34)C1=C[C@H](COCc1ccccc1)O[C@@H]2C	.	.	.	.	10	.
O=C(Nc1ccccc1)N1CCc2c([nH]c3ccccc23)C1C(F)(F)F (stereo not drawn)	18	32*	12	0	1	17
CN1C(=O)/C(=N\OC(=O)c2cccc3ccccc23)c2ccccc21	80*	255	1	0	8	14
CC(=O)c1ccc(O)c(CC=C(C)C)c1O	-2	902	0	0	2	0
O=C(N/N=C/c1ccco1)c1cccc(N2Cc3ccccc3C2)c1	3	798	0	1	37*	-2
C/C(=N\NC(=O)c1c(Cl)c(C)nn1C)c1ccc(NC(=O)c2ccncc2)cc1	1	433	-1	-2	-4	6
COc1cc(C2NC(=O)NC(c3ccccc3)=C2C(C)=O)ccc1OCC#N (stereo not drawn)	-2	280	-2	-1	5	5
COc1ccc(S[C@]2(C(=O)N3CCCC3)CC(=O)N(C(=O)Nc3ccc(C)c(Cl)c3)[C@@H]2c2ccc(OC)cc2)cc1	.	.	.	.	8	.
Cc1noc(NS(=O)(=O)c2ccc(NC(=O)c3cc(F)c(F)c(F)c3F)cc2)c1C	0	.	0	-4	18	4
COc1ccc(CNC(=S)Nc2ccc(OC)cc2)cc1	1	229	-1	-3	-2	8
C=CCC[C@H](Cc1ccc(F)cc1)C(=O)OC[C@H](C)NC(=O)[C@@H](CC=C)CC(=O)N[C@H](CO)Cc1ccccc1	3	61*	0	-2	-9	-1
CCN1CCN(Cc2ccc(NC(=O)Nc3ccccc3)cc2)CC1	-3	284	1	-2	.	3
